# Bioassay records as filed in PubChem BioAssay.
# In the library only some 3.1% were active in any assay of this set; here they are far more common.
# CFTR F508del cor – CFTR F508del correction in bronchial cells | activity (quench increase), % at 7.58 µM | 0.36% of 350,000 active | CFBE cells, YFP halide quenching; stimulated with forskolin plus potentiator P3; % fluorescence drop versus neutral controls | AID 720511;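 active means mean added fluorescence quench of at least 8% versus neutral control, with both replicates also reaching 8%; inconclusive means only one of the mean or replicate conditions met; inactive means mean below 8% and not both replicates reaching 8%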;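 further: cells transiently co-express mutant CFTR-F508del with the halide-sensitive YFP; corrector assay measuring rescue of mutant channel to the surface after 24 h compound exposure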
# miR122 inh – miR-122 inhibition in Huh7 cells; 0.3% of 340,000 active; activation (reporter increase), % at 12.5 µM; Huh7 miR-122 Renilla luciferase sensor, 48 h; neutral wells = 0, positive control = 100;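 active means mean replicate activation score at least 90 and every replicate individually at or above 90; inconclusive means only one of the two criteria met; inactive means neither criterion met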;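 further: higher luciferase means less miR-122 activity so hits act as miR-122 inhibitors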
# Cneo AK release – Cryptococcus neoformans lysis via adenylate kinase release; C. neoformans lysis, adenylate kinase release luminescence, 4 h; normalised: neutral wells 0, clomiphene wells 100; lysis activity, % at 15 µM; 0.2% of 360,000 active; AID 651654;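 active means mean lysis activity across replicates of at least 80%, whatever share of replicates individually reach that level; inactive means mean lysis activity below 80%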
#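 Test system: log-phase Cryptococcus neoformans yeast cells. Input: 5 × 10^6 yeast cells/mL. Medium: fresh YPD growth medium. Doses: single dose. Incubation: static 4 h at 37 °C with compound, 1 h detection. Measured by: luminescent adenylate kinase detection reagent. Read-out: signal increase indicating cell lysis. Benchmarks: Clomiphene.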
# Ecoli rRNA inh – inhibitors of bacterial rRNA selective over humanized ribosomes; E. coli WT GFP vs humanized-ribosome RFP mutants, fluorescence, 24 h; hits give low values; DMSO median 0, no signal -100; GFP signal change (wild-type ribosome), % (test concentration not listed); 1.6% of 350,000 active; AID 720706;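 active means significant combined selectivity score with lowered wild-type GFP, culture density cut under 30%, mutant RFP and density less affected; inactive means any of these conditions unmet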
# Env fusion inh – inhibitors of HIV Env-mediated cell fusion; 1.1% of 360,000 active; inhibition, % at 12.3 µM; HeLa-JRFL Env/CEM21 cell fusion, luciferase;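 active means mean replicate inhibition score of at least 50 and every replicate individually at or above 50; inconclusive means only one of the two criteria met; inactive means mean below 50 and not all replicates reaching 50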;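 further: 0% = plate neutral controls and 100% = maraviroc near 300 nM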
# GSIS activator – GLuc luminescence reporter in INS-1E cells, primary screen for activators of glucose-dependent secretion of insulin | AID 743287 | INS-1E GLuc reporter insulin secretion, 2-3 h | activation, % at 16.6 µM | 0.61% of 370,000 active;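 active means lowest replicate activation of at least 40%, so every replicate reaches that level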;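 further: 0% = median of neutral control wells and 100% = median of IBMX positive control wells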
# The depositor's hits bear a star; ? = inconclusive; · = no result given; [ ] = dose if it differs, or a comment.
SMILES,CFTR F508del cor,miR122 inh,Cneo AK release,Ecoli rRNA inh,Env fusion inh,GSIS activator
NC(=O)N/N=C(/CCCCCC/C(=N\NC(N)=O)c1ccccc1)c1ccccc1,1,-10,-2,-26*,-22,·
CCn1c(C(=O)N2CCCC(C(=O)NCCCc3ccccc3)C2)cc2sccc21 (stereo not given),·,·,·,·,66*,·
COc1ccc(NC(=O)Nc2cc(C(C)(C)C)on2)cc1OC,0,·,-1,-26*,6,-8
C[C@H](CO)N1C[C@H](C)[C@H](CN(C)C(=O)Nc2ccc(C(F)(F)F)cc2)Oc2ccc(NC(=O)Nc3ccc(F)cc3)cc2CC1=O,-2,3[16.7 µM],10,-3,-3[16.7 µM],-30
COc1ccc(C(C)=O)cc1COC(=O)c1ccc2c(c1)OCO2,·,-2,7,·,-100,34
C(=N\Nc1nc2ccccc2[nH]1)/c1cccc2nccnc12,·,-22,-3,-31*,4,-12
O=C(C[C@H]1C=C[C@@H](NC(=O)c2ccccn2)[C@@H](CO)O1)NCc1cc(F)cc(F)c1,0,·,-6,2,-7[16.7 µM],4
C[C@@H]1CN([C@H](C)CO)C(=O)Cc2cc(NC(=O)Cc3ccccc3)ccc2O[C@@H]1CN(C)Cc1ccc(Oc2ccccc2)cc1,-5,-14[16.7 µM],1,2,-45[16.7 µM],-9
Cc1nc(NCC2CCCO2)c2nnn(Cc3ccccc3)c2n1 (stereo not given),0,-3,·,-17*,·,2
CS(=O)(=O)N1CCc2cc(C(=O)Nc3ccc(Cl)cc3)ccc21,0,0,-1,9,-23,·
N#C[C@@H]1[C@@H](c2ccc(C#CC3CCCCC3)cc2)[C@@H](CO)N1C(=O)Cc1ccccn1,-2,·,-2,-1,5[16.7 µM],-9
C[C@@H]1CCCCO[C@H](CN(C)Cc2ccc(Cl)c(Cl)c2)[C@@H](C)CN([C@@H](C)CO)C(=O)c2cc(NS(=O)(=O)c3ccc(Cl)cc3)ccc2O1,12*,·,·,-1,·,-1
COc1ccccc1CN1[C@H](CO)[C@H]2c3ccccc3N(C(=O)c3ccncc3)C[C@H]21,2,5[16.7 µM],-3,3,·,17
CCN(CC)c1ccc(S(=O)(=O)Nc2cc(Cl)ccc2Cl)cc1NC(=S)NC(=O)C1CCCC1,·,285*,-1,10,32,-2
CO[C@H]1CN(C)C(=O)c2cc(NS(=O)(=O)c3cccc(C)c3)ccc2OC[C@@H](C)NC[C@H]1C,-4,23[16.7 µM],0,3,-8[16.7 µM],11
COc1ccc(S(=O)(=O)N(C)C[C@H]2Oc3ccc(N(C)C)cc3C(=O)N([C@H](C)CO)C[C@@H]2C)cc1,-1,112*[16.7 µM],-2,-7,14[16.7 µM],16
Nc1nc(SCC(=O)Nc2cccc(Oc3ccccc3)c2)n[nH]1,2,·,·,-24*,4,10
CC(=NNC(=O)c1ccncc1)c1ccc(O)cc1O,5,·,0,-16,41,17
COc1ccc(S(=O)(=O)N(C)C[C@@H]2OCCCC[C@@H](C)Oc3ccc(NC(=O)c4ccccc4)cc3C(=O)N([C@H](C)CO)C[C@H]2C)cc1,-2,-5[16.7 µM],-1,-7,-46[16.7 µM],-28
CC(/C=C/C=C/c1ccccc1)=N/NC(=O)CNc1ccccc1C,·,-5,-1,·,8,136*
COc1ccc(-c2cc(C(=O)N3CCN(c4ccccn4)CC3)c3ccccc3n2)cc1,·,32,-8,·,-129,-38
Cc1ccc(NC(=S)/C(=C(\[O-])c2ccc(F)cc2)[n+]2ccccc2)cc1,2,·,·,-25*,2,-48
Nn1nnc2ccccc21,2,-1,0,10,94*,·
O=C(Nc1ncnc2c1C(c1ccccc1)c1c(ccc3ccccc13)O2)c1ccccc1 (stereo not given),0,·,-2,2,1,-2
CC(=O)N1CCc2c(sc(NC(=O)c3ccc4c(c3)OCCO4)c2C#N)C1,10*,10,2,7,-100,-1
SMILES,CFTR F508del cor,miR122 inh,Cneo AK release,Ecoli rRNA inh,Env fusion inh,GSIS activator
CCCCCc1ccc(OCCC[n+]2ccccc2)c(CCCCC)c1,?,·,·,-54,52,192*
O=C(O)C[C@@H]1C=C[C@@H](NC(=O)Nc2ccccc2)[C@H](CO)O1,2,·,-2,1,58*[16.7 µM],17
C[C@@H]1CN([C@@H](C)CO)C(=O)c2cc(NC(=O)C3CC3)ccc2O[C@H]1CN(C)Cc1ccc(-c2ccccc2)cc1,1,-6[16.7 µM],6,0,·,-23
CCOc1ccc(Cl)cc1S(=O)(=O)n1cnc2cc(C)c(C)cc21,·,183*,0,·,5,·
CC(=O)N(C)C[C@H]1[C@H](c2ccc(-c3cccc(C#N)c3)cc2)[C@@H](CO)N1C(C)=O,-1,-25[16.7 µM],1,2,·,4
COc1ccc(/C(C)=N/Nc2nc3ccccc3n3cnnc23)cc1OC,1,·,·,9,14,44*
CC1CC(Nc2ccccc2)c2ccccc2N1C(=O)c1ccncc1 (stereo not given),-2,-1,5,1,26,-17
COc1ccccc1NC(=O)NCCc1c[nH]c2ccccc12,-6,11,·,-22*,-2,-4
O=C(CNC(=O)c1ccco1)N/N=C/c1ccc(C(=O)O)cc1,1,0,0,15,2,48*
Cc1cc(NS(=O)(=O)c2ccccc2)cc(Cl)c1O,·,?,-1,·,-31,·
C[C@@H]1CN([C@H](C)CO)C(=O)Cc2cc(NC(=O)NC3CCCCC3)ccc2O[C@@H]1CN(C)Cc1ccccc1,3,35[16.7 µM],92*,2,15[16.7 µM],-15
CC(=O)c1ccc(OCCCC(=O)Nc2cc(S(=O)(=O)N(C)C)ccc2C)cc1,·,·,·,·,18,1
COc1ccc(C(=O)NCC(c2ccco2)N2CCc3ccccc3C2)c(OC)c1 (stereo not given),5,-11,-1,-5,-2,-10
N#Cc1ccccc1/C=N/Nc1nc(-c2ccccc2)c2cc(Br)ccc2n1,·,2,1,·,-58,·
CO[C@H]1CC[C@@H]2CCN(C)C(=O)[C@@H](C)CN(C)C(=O)c3cccc(C#N)c3OC[C@H]1O2,·,·,2,2,6[16.7 µM],11
O=C(Cc1ccccc1)Nc1ncnc2c1C(c1ccccc1)c1c(ccc3ccccc13)O2 (stereo not given),-5,-6,1,-2,68*,19
COc1cc(CNc2ncc(-c3ccc(Cl)cc3)n2C)cc(OC)c1OC,0,-13,-2,14,6,-12
